B1: Osa-1-4 twister ribozyme (parent)
chain: CCGCCUAACACUGCCAAUGCCGGUCCCAAGCCCGGAUAAAAGUGGAGGGGGCGG

Among the data in the RNAGym collection of RNA variant scans (doi:10.1002/anie.201605470) are self-cleavage values, retold here.

In the data set the parent is B1. The data set is described as follows: self-cleavage, relative activity (ratio to wild type); higher = more cleavage; co-transcriptional. In outline: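 Relative activity is the fraction cleaved divided by that of the wild-type ribozyme. The library came from a DNA template for a 54-nucleotide Oryza sativa twister ribozyme, doped at the 48 positions downstream of the cleavage site with 97 % wild-type base and 1 % of each other base. After 2 h of in vitro transcription at 37 °C with co-transcriptional self-cleavage, the RNA was reverse-transcribed with a template-switching oligonucleotide, amplified by PCR and deep-sequenced, and reads with or without upstream sequence gave the cleavage status.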
As to A28G A38C, the self-cleavage was 0.21.

As for A28C G35C, the self-cleavage is 0.4.

In the case of A28C G35U, the self-cleavage was 0.85.

For A28C G35A, the self-cleavage came to 0.81.

Consider A28C C11G, for which the self-cleavage was 0.21.

As for A28C C11U, the self-cleavage stood at 0.91.

With A28C C11A, the self-cleavage was determined as 0.71.

Take C27U G34C: the self-cleavage was determined as 0.08.

On to C27U G34A, for which the self-cleavage turned out to be 0.18.

C27U G34U: the self-cleavage was 0.15.

Regarding A28G G35C, the self-cleavage stood at 0.09.

For the variant A28G G35A, the self-cleavage turned out to be 0.21.

Take C27U U37G: the self-cleavage was 0.37.

Regarding C27U U37C, the self-cleavage worked out at 0.32.

As for C27U U37A, the self-cleavage came out at 0.16.

In the case of A28G C20G, the self-cleavage amounted to 0.08.

For the variant A28G C20U, the self-cleavage stood at 0.31.

Regarding A28G C20A, the self-cleavage stood at 0.37.

Consider A28C G47U, for which the self-cleavage was determined as 0.19.

As to A28C G47C, the self-cleavage came to 0.08.

Take A28C G47A: the self-cleavage amounted to 0.2.

Take A28G C31G: the self-cleavage turned out to be 0.09.

Regarding A28G C31U, the self-cleavage worked out at 0.08.

On to A28G C31A, for which the self-cleavage is 0.02.

With A28C U43A, the self-cleavage came out at 0.72.

Turning to A28C U43G, the self-cleavage was 0.32.

Consider A28C U43C, for which the self-cleavage was 0.33.

Take A28C C21G: the self-cleavage was 0.09.

As to A28C C21A, the self-cleavage stood at 0.53.

On to A28C C21U, for which the self-cleavage worked out at 1.

For the variant A28C C26U, the self-cleavage amounted to 0.78.

On to A28C C26G, for which the self-cleavage was determined as 0.09.

Turning to A28C C26A, the self-cleavage came to 0.05.

On to A28C A29C, for which the self-cleavage was 0.05.

On to A28C A29U, for which the self-cleavage was determined as 0.09.

Turning to A28C A29G, the self-cleavage came to 0.16.

For A28G C9G, the self-cleavage was found to be 0.29.

A28G C9A: the self-cleavage worked out at 0.04.

A28G C9U: the self-cleavage came to 0.11.

On to A28C G51A, for which the self-cleavage came to 0.24.

As for A28C G51C, the self-cleavage was 0.12.

For the variant A28C G51U, the self-cleavage worked out at 0.28.

On to C27G U12G, for which the self-cleavage turned out to be 0.06.

For C27G U12C, the self-cleavage came to 0.05.

C27G U12A: the self-cleavage came out at 0.05.

With A28G C14U, the self-cleavage turned out to be 0.11.

Consider A28G C14A, for which the self-cleavage was 0.05.

In the case of A28G C14G, the self-cleavage was determined as 0.15.

In the case of A28G G13A, the self-cleavage was 0.05.

Turning to A28G G13C, the self-cleavage was found to be 0.03.

A28G G13U: the self-cleavage was 0.01.

A28C C32U: the self-cleavage was 0.11.

As for A28C C32A, the self-cleavage was found to be 0.08.

Take A28C C32G: the self-cleavage amounted to 0.1.

As to A28C G50C, the self-cleavage was found to be 1.

As for A28C G50A, the self-cleavage came to 0.81.

Regarding A28C G50U, the self-cleavage worked out at 0.98.

On to A28G C26U, for which the self-cleavage turned out to be 0.11.

For the variant A28G C26A, the self-cleavage turned out to be 0.03.

Take A28G C26G: the self-cleavage was determined as 0.21.

As to C27G U37C, the self-cleavage came out at 0.1.

As to C27G U37G, the self-cleavage was 0.16.

Take C27G U37A: the self-cleavage came out at 0.08.

A28C A36U: the self-cleavage came to 1.02.

A28C A36C: the self-cleavage stood at 0.64.

In the case of A28C A36G, the self-cleavage came out at 1.

For C27U G45A, the self-cleavage was determined as 0.05.

C27U G45U: the self-cleavage is 0.04.

C27U G45C: the self-cleavage turned out to be 0.04.

Consider C27G G53U, for which the self-cleavage was determined as 0.03.

In the case of C27G G53C, the self-cleavage came to 0.02.

For C27G G53A, the self-cleavage is 0.06.

As for C27U G42A, the self-cleavage came to 0.08.

Take C27U G42C: the self-cleavage worked out at 0.07.

With C27U G42U, the self-cleavage was 0.03.

With A28C, the self-cleavage came to 1.

Regarding A28G, the self-cleavage came out at 0.48.

For A28G C21U, the self-cleavage turned out to be 0.23.

With A28G C21A, the self-cleavage was found to be 0.07.

As to A28G C21G, the self-cleavage came out at 0.06.

For the variant A28C G19A, the self-cleavage is 0.79.

Turning to A28C G19U, the self-cleavage is 0.35.

In the case of A28C G19C, the self-cleavage came to 0.23.

On to A28G C25G, for which the self-cleavage came out at 0.09.

For the variant A28G C25A, the self-cleavage came out at 0.04.

With A28G C25U, the self-cleavage is 0.11.

Take A28C U12G: the self-cleavage was determined as 0.15.

Take A28C U12A: the self-cleavage came to 0.89.

As for A28C U12C, the self-cleavage came out at 0.34.

In the case of A28G G30A, the self-cleavage turned out to be 0.05.

As to A28G G30C, the self-cleavage is 0.04.

Consider A28G G30U, for which the self-cleavage was determined as 0.05.

As to C27U U12G, the self-cleavage was determined as 0.07.

On to C27U U12A, for which the self-cleavage is 0.1.

For the variant C27U U12C, the self-cleavage is 0.07.

With A28C C33G, the self-cleavage was 0.07.

With A28C C33U, the self-cleavage came out at 0.86.

Turning to A28C C33A, the self-cleavage was determined as 0.12.

As to A28G C52U, the self-cleavage was found to be 0.46.

As for A28G C52A, the self-cleavage turned out to be 0.2.

As for A28G C52G, the self-cleavage is 0.32.

Take C27G U24G: the self-cleavage turned out to be 0.02.

As to C27G U24C, the self-cleavage is 0.04.

Turning to C27G U24A, the self-cleavage was 0.03.

On to A28C G13C, for which the self-cleavage was 0.02.

On to A28C G13U, for which the self-cleavage was found to be 0.03.

For the variant A28C G13A, the self-cleavage amounted to 0.11.

In the case of A28G A7U, the self-cleavage came out at 0.07.

With A28G A7C, the self-cleavage came to 0.04.

On to A28G A7G, for which the self-cleavage came out at 0.38.

Take C27U G35C: the self-cleavage is 0.06.

Consider C27U G35A, for which the self-cleavage was 0.31.

As to C27U G35U, the self-cleavage is 0.19.

As for C27U, the self-cleavage was found to be 0.33.

Regarding C27U C31G, the self-cleavage stood at 0.06.

For the variant C27U C31A, the self-cleavage is 0.02.

Regarding C27U C31U, the self-cleavage worked out at 0.07.

For A28C A38G, the self-cleavage is 1.01.

For A28C A38C, the self-cleavage came to 0.98.

With A28C A38U, the self-cleavage was 0.97.

As to A28G C15A, the self-cleavage is 0.08.

Take A28G C15G: the self-cleavage is 0.23.

Turning to A28G C15U, the self-cleavage came to 0.08.

As to A28C C14G, the self-cleavage amounted to 0.17.

For the variant A28C C14U, the self-cleavage worked out at 0.46.

For A28C C14A, the self-cleavage was 0.09.

As to C27U G53A, the self-cleavage was determined as 0.12.

For the variant C27U G53C, the self-cleavage turned out to be 0.05.

For the variant C27U G53U, the self-cleavage was determined as 0.08.

In the case of A28C G49A, the self-cleavage is 0.16.

For the variant A28C G49C, the self-cleavage was 0.07.

With A28C G49U, the self-cleavage was determined as 0.13.

Consider A28G A39G, for which the self-cleavage was 0.17.

On to A28G A39U, for which the self-cleavage turned out to be 0.16.

Consider A28G A39C, for which the self-cleavage stood at 0.11.

Take A28C C15U: the self-cleavage was found to be 0.33.

For A28C C15G, the self-cleavage was 0.32.

In the case of A28C C15A, the self-cleavage came out at 0.35.

In the case of A28C G30A, the self-cleavage amounted to 0.04.

As to A28C G30C, the self-cleavage stood at 0.05.

In the case of A28C G30U, the self-cleavage was 0.04.

For C27G G48C, the self-cleavage is 0.03.

C27G G48U: the self-cleavage stood at 0.02.

In the case of C27G G50A, the self-cleavage was found to be 0.09.

Turning to C27G G50C, the self-cleavage turned out to be 0.05.

Turning to C27G G50U, the self-cleavage came out at 0.07.

Take A28G C11U: the self-cleavage turned out to be 0.16.

As for A28G C11A, the self-cleavage worked out at 0.09.

As to A28G C11G, the self-cleavage stood at 0.06.

As for A28C G45U, the self-cleavage was determined as 0.08.

For A28C G45A, the self-cleavage was 0.13.

A28C G45C: the self-cleavage worked out at 0.03.

In the case of A28C G42C, the self-cleavage came out at 0.12.

With A28C G42U, the self-cleavage amounted to 0.08.

Turning to A28C G42A, the self-cleavage is 0.43.

Consider C27U G30U, for which the self-cleavage was 0.05.

C27U G30C: the self-cleavage came out at 0.02.

For C27U G30A, the self-cleavage stood at 0.02.

As for C27U G51U, the self-cleavage is 0.07.

On to C27U G51C, for which the self-cleavage was found to be 0.04.

For C27U G51A, the self-cleavage turned out to be 0.11.

As to A28C U37G, the self-cleavage was 0.98.

For A28C U37C, the self-cleavage amounted to 1.01.

Regarding A28C U37A, the self-cleavage was 0.74.

With C27G U18A, the self-cleavage turned out to be 0.09.

As for C27G U18C, the self-cleavage is 0.09.

In the case of C27G U18G, the self-cleavage came to 0.17.
